Experimental data as given in ChEMBL document CHEMBL3396998, “Synthesis and antitubercular evaluation of 4-carbonyl piperazine substituted 1,3-benzothiazin-4-one derivatives” (Bioorg Med Chem Lett, 2015).
In brackets after ≈: the same amount, converted by molar mass.

Key:
[1] = Aqueous solubility of the compound by HPLC method; type: physicochemical; conditions: water
[2] = Cytotoxicity against African green monkey Vero cells after 72 hrs by MTT assay; type: cell-based; conditions: chlorocebus sabaeus
Procedure, shortened: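 Vero cells were exposed to each compound over a broad concentration range. Viability was read by MTT, and cytotoxicity was reported as IC50.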

[3] = test system: Mycobacterium tuberculosis; assay: Antitubercular activity against Mycobacterium tuberculosis H37Ra ATCC 25177 by MABA method; type: functional
[4] = Ratio of aqueous solubility of BTZ038 to aqueous solubility of the compound by HPLC method; type: physicochemical; conditions: buffer
[5] = Ratio of aqueous solubility of PBTZ169 to aqueous solubility of the compound by HPLC method; type: physicochemical; conditions: buffer

SMILES: O=c1nc(N2CCN(CC3CCCCC3)CC2)sc2c([N+](=O)[O-])cc(C(F)(F)F)cc12 [MACOZINONE]
- solubility [1]: 9.07 µg/mL (≈ 19.9 µM)
- CC50 at 72 h [2]: > 125 µM
- MIC90 [3]: < 0.004 µM

SMILES: O=C(c1ccc([N+](=O)[O-])cc1)N1CCN(c2nc(=O)c3cc(C(F)(F)F)cc([N+](=O)[O-])c3s2)CC1
- solubility [1]: 1.67 µg/mL (≈ 3.28 µM)
- CC50 at 72 h [2]: > 125 µM
- MIC90 [3]: 0.063 µM (≈ 0.0321 µg/mL)

SMILES: O=C(c1ccc(F)cc1)N1CCN(c2nc(=O)c3cc(C(F)(F)F)cc([N+](=O)[O-])c3s2)CC1
- solubility [1]: 1.69 µg/mL (≈ 3.5 µM)
- CC50 at 72 h [2]: > 125 µM
- MIC90 [3]: 0.031 µM (≈ 0.015 µg/mL)

SMILES: O=C(c1ccccc1Cl)N1CCN(c2nc(=O)c3cc(C(F)(F)F)cc([N+](=O)[O-])c3s2)CC1
- solubility [1]: 8.18 µg/mL (≈ 16.4 µM)
- CC50 at 72 h [2]: > 125 µM
- MIC90 [3]: 0.016 µM (≈ 0.00798 µg/mL)

SMILES: O=C(c1ccccc1[N+](=O)[O-])N1CCN(c2nc(=O)c3cc(C(F)(F)F)cc([N+](=O)[O-])c3s2)CC1
- solubility [1]: 2.15 µg/mL (≈ 4.22 µM)
- CC50 at 72 h [2]: > 125 µM
- MIC90 [3]: 0.13 µM (≈ 0.0662 µg/mL)

SMILES: COc1ccccc1C(=O)N1CCN(c2nc(=O)c3cc(C(F)(F)F)cc([N+](=O)[O-])c3s2)CC1
- solubility [1]: 13.6 µg/mL (≈ 27.4 µM)
- CC50 at 72 h [2]: > 125 µM
- MIC90 [3]: 0.063 µM (≈ 0.0312 µg/mL)

SMILES: CC(=O)N1CCN(c2nc(=O)c3cc(C(F)(F)F)cc([N+](=O)[O-])c3s2)CC1
- solubility [1]: 83.9 µg/mL (≈ 208 µM)
- CC50 at 72 h [2]: > 125 µM
- MIC90 [3]: > 0.13 µM

SMILES: O=C(c1ccccc1F)N1CCN(c2nc(=O)c3cc(C(F)(F)F)cc([N+](=O)[O-])c3s2)CC1
- solubility [1]: 3.1 µg/mL (≈ 6.43 µM)
- CC50 at 72 h [2]: > 125 µM
- MIC90 [3]: 0.008 µM (≈ 0.00386 µg/mL)

SMILES: COc1cccc(C(=O)N2CCN(c3nc(=O)c4cc(C(F)(F)F)cc([N+](=O)[O-])c4s3)CC2)c1
- solubility [1]: 0.91 µg/mL (≈ 1.84 µM)
- CC50 at 72 h [2]: > 125 µM
- MIC90 [3]: 0.031 µM (≈ 0.0153 µg/mL)

SMILES: CC1COC2(CCN(c3nc(=O)c4cc(C(F)(F)F)cc([N+](=O)[O-])c4s3)CC2)O1 (racemic)
- solubility [1]: 0.94 µg/mL (≈ 2.18 µM)
- CC50 at 72 h [2]: > 125 µM
- MIC90 [3]: 0.004 µM (≈ 0.00173 µg/mL)

SMILES: O=C(c1cccc(F)c1)N1CCN(c2nc(=O)c3cc(C(F)(F)F)cc([N+](=O)[O-])c3s2)CC1
- solubility [1]: 0.2 µg/mL (≈ 0.415 µM)
- CC50 at 72 h [2]: > 125 µM
- MIC90 [3]: 0.016 µM (≈ 0.00772 µg/mL)

SMILES: CC(C)(C)C(=O)N1CCN(c2nc(=O)c3cc(C(F)(F)F)cc([N+](=O)[O-])c3s2)CC1
- solubility [1]: 5.87 µg/mL (≈ 13.2 µM)
- CC50 at 72 h [2]: > 125 µM
- MIC90 [3]: 0.031 µM (≈ 0.0138 µg/mL)

SMILES: O=C(N1CCN(c2nc(=O)c3cc(C(F)(F)F)cc([N+](=O)[O-])c3s2)CC1)C12CC3CC(CC(C3)C1)C2
- solubility [1]: 2.95 µg/mL (≈ 5.65 µM)
- CC50 at 72 h [2]: > 125 µM
- MIC90 [3]: 0.031 µM (≈ 0.0162 µg/mL)

SMILES: Cc1ccc(C(=O)N2CCN(c3nc(=O)c4cc(C(F)(F)F)cc([N+](=O)[O-])c4s3)CC2)cc1
- solubility [1]: 6.7 µg/mL (≈ 14 µM)
- CC50 at 72 h [2]: > 125 µM
- MIC90 [3]: 0.031 µM (≈ 0.0148 µg/mL)

SMILES: CCC(=O)N1CCN(c2nc(=O)c3cc(C(F)(F)F)cc([N+](=O)[O-])c3s2)CC1
- solubility [1]: 3.29 µg/mL (≈ 7.9 µM)
- CC50 at 72 h [2]: > 125 µM
- MIC90 [3]: 0.016 µM (≈ 0.00666 µg/mL)

SMILES: O=C(C1CCC1)N1CCN(c2nc(=O)c3cc(C(F)(F)F)cc([N+](=O)[O-])c3s2)CC1
- solubility [1]: 39.3 µg/mL (≈ 88.8 µM)
- CC50 at 72 h [2]: > 125 µM
- MIC90 [3]: 0.031 µM (≈ 0.0137 µg/mL)

SMILES: O=C(c1ccc(C(F)(F)F)cc1)N1CCN(c2nc(=O)c3cc(C(F)(F)F)cc([N+](=O)[O-])c3s2)CC1
- solubility [1]: 7.53 µg/mL (≈ 14.1 µM)
- CC50 at 72 h [2]: > 125 µM
- MIC90 [3]: 0.031 µM (≈ 0.0165 µg/mL)

SMILES: CCC(C)C(=O)N1CCN(c2nc(=O)c3cc(C(F)(F)F)cc([N+](=O)[O-])c3s2)CC1 (stereo not drawn)
- solubility [1]: 104 µg/mL (≈ 234 µM)
- Ratio [4]: 100
- CC50 at 72 h [2]: > 125 µM
- MIC90 [3]: 0.008 µM (≈ 0.00356 µg/mL)
- Ratio [5]: 10

SMILES: O=C(C1CCCCC1)N1CCN(c2nc(=O)c3cc(C(F)(F)F)cc([N+](=O)[O-])c3s2)CC1
- solubility [1]: 3.24 µg/mL (≈ 6.89 µM)
- CC50 at 72 h [2]: 88.7 µM
- MIC90 [3]: 0.031 µM (≈ 0.0146 µg/mL)

SMILES: O=C(C1CC1)N1CCN(c2nc(=O)c3cc(C(F)(F)F)cc([N+](=O)[O-])c3s2)CC1
- solubility [1]: 52.9 µg/mL (≈ 123 µM)
- CC50 at 72 h [2]: > 125 µM
- MIC90 [3]: 0.13 µM (≈ 0.0557 µg/mL)

SMILES: CCCCC(=O)N1CCN(c2nc(=O)c3cc(C(F)(F)F)cc([N+](=O)[O-])c3s2)CC1
- solubility [1]: 42.5 µg/mL (≈ 95.6 µM)
- CC50 at 72 h [2]: > 125 µM
- MIC90 [3]: 0.031 µM (≈ 0.0138 µg/mL)

SMILES: COc1ccc(CC(=O)N2CCN(c3nc(=O)c4cc(C(F)(F)F)cc([N+](=O)[O-])c4s3)CC2)cc1
- solubility [1]: 2.72 µg/mL (≈ 5.35 µM)
- CC50 at 72 h [2]: > 125 µM
- MIC90 [3]: 0.13 µM (≈ 0.0661 µg/mL)

SMILES: O=C(c1ccc(Cl)cc1)N1CCN(c2nc(=O)c3cc(C(F)(F)F)cc([N+](=O)[O-])c3s2)CC1
- solubility [1]: 5.19 µg/mL (≈ 10.4 µM)
- CC50 at 72 h [2]: > 125 µM
- MIC90 [3]: 0.016 µM (≈ 0.00798 µg/mL)

SMILES: O=C(C1CCCC1)N1CCN(c2nc(=O)c3cc(C(F)(F)F)cc([N+](=O)[O-])c3s2)CC1
- solubility [1]: 5.34 µg/mL (≈ 11.7 µM)
- CC50 at 72 h [2]: 120 µM
- MIC90 [3]: 0.016 µM (≈ 0.0073 µg/mL)

SMILES: CCc1ccc(C(=O)N2CCN(c3nc(=O)c4cc(C(F)(F)F)cc([N+](=O)[O-])c4s3)CC2)cc1
- solubility [1]: < 0.1 µg/mL
- CC50 at 72 h [2]: > 125 µM
- MIC90 [3]: 0.031 µM (≈ 0.0153 µg/mL)

SMILES: CC(C)(C)c1ccc(C(=O)N2CCN(c3nc(=O)c4cc(C(F)(F)F)cc([N+](=O)[O-])c4s3)CC2)cc1
- solubility [1]: 1.25 µg/mL (≈ 2.4 µM)
- CC50 at 72 h [2]: > 125 µM
- MIC90 [3]: 0.016 µM (≈ 0.00833 µg/mL)

SMILES: CCCC(=O)N1CCN(c2nc(=O)c3cc(C(F)(F)F)cc([N+](=O)[O-])c3s2)CC1
- solubility [1]: 2.46 µg/mL (≈ 5.72 µM)
- CC50 at 72 h [2]: > 125 µM
- MIC90 [3]: 0.13 µM (≈ 0.056 µg/mL)

SMILES: CSCC(=O)N1CCN(c2nc(=O)c3cc(C(F)(F)F)cc([N+](=O)[O-])c3s2)CC1
- solubility [1]: 15.2 µg/mL (≈ 33.8 µM)
- CC50 at 72 h [2]: > 125 µM
- MIC90 [3]: 0.13 µM (≈ 0.0583 µg/mL)

SMILES: O=C(CC1CCCCC1)N1CCN(c2nc(=O)c3cc(C(F)(F)F)cc([N+](=O)[O-])c3s2)CC1
- solubility [1]: 0.12 µg/mL (≈ 0.248 µM)
- CC50 at 72 h [2]: > 125 µM
- MIC90 [3]: 0.016 µM (≈ 0.00775 µg/mL)

SMILES: CC(C)CC(=O)N1CCN(c2nc(=O)c3cc(C(F)(F)F)cc([N+](=O)[O-])c3s2)CC1
- solubility [1]: 66.3 µg/mL (≈ 149 µM)
- CC50 at 72 h [2]: > 125 µM
- MIC90 [3]: 0.031 µM (≈ 0.0138 µg/mL)

SMILES: COc1ccc(C(=O)N2CCN(c3nc(=O)c4cc(C(F)(F)F)cc([N+](=O)[O-])c4s3)CC2)cc1
- solubility [1]: 0.22 µg/mL (≈ 0.445 µM)
- CC50 at 72 h [2]: > 125 µM
- MIC90 [3]: 0.13 µM (≈ 0.0643 µg/mL)

SMILES: CC(C)(C)C1CCC(C(=O)N2CCN(c3nc(=O)c4cc(C(F)(F)F)cc([N+](=O)[O-])c4s3)CC2)CC1 (stereo not drawn)
- solubility [1]: < 0.1 µg/mL
- CC50 at 72 h [2]: > 125 µM
- MIC90 [3]: 0.004 µM (≈ 0.00211 µg/mL)
